Assay [1] addresses T1, GABA-A receptor; alpha-1/beta-3/gamma-2 (Homo sapiens, UniProt P14867+P18507+P28472).
T1 sequence (P14867 whole entry): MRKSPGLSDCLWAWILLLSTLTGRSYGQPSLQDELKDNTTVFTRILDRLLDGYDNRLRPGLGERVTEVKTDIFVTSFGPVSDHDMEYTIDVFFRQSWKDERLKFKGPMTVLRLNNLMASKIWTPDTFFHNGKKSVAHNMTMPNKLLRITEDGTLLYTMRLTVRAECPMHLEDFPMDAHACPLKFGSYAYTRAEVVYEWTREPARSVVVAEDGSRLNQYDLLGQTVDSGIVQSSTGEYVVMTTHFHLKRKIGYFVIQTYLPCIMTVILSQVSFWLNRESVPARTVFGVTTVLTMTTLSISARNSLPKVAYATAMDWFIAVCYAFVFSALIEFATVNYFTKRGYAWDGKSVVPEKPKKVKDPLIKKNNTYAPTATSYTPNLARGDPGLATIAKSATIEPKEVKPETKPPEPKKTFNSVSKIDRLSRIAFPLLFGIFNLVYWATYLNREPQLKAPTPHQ
T1 sequence (P18507 whole entry): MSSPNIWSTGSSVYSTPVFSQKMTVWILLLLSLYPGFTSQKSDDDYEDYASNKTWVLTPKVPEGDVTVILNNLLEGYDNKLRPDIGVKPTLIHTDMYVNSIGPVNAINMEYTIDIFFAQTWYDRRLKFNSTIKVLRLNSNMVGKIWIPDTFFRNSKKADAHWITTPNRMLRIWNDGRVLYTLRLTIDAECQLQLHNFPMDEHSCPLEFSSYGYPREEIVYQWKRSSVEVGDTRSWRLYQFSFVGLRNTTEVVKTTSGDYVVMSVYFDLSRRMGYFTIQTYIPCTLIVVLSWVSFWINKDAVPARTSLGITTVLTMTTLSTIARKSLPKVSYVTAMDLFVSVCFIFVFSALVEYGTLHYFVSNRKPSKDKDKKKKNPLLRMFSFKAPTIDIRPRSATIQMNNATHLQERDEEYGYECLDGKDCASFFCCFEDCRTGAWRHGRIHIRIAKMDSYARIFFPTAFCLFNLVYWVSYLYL
T1 sequence (P28472 whole entry): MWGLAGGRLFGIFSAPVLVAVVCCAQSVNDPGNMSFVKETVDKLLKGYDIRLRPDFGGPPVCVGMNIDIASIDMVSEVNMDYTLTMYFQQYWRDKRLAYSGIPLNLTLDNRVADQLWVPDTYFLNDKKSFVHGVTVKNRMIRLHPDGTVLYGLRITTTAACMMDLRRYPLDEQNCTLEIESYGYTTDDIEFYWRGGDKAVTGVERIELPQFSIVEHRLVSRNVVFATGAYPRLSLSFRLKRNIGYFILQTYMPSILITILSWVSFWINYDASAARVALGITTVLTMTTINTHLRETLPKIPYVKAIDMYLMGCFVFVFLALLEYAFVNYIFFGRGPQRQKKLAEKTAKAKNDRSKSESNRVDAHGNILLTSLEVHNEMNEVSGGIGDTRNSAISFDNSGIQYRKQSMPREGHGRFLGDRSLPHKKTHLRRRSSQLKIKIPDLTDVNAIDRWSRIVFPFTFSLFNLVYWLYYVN
The experiment in a line: Binding affinity for human recombinant gamma-aminobutyric-acid (GABA) A receptor alpha-1-beta-3-gamma-2. The assay is classed as protein-complex assay.

The target in assay [2] is T2, GABA-A receptor; alpha-2/beta-3/gamma-2 (Homo sapiens, UniProt P18507+P28472+P47869).
T2 sequence (P18507 whole entry): T1 sequence (P18507 whole entry)
T2 sequence (P28472 whole entry): T1 sequence (P28472 whole entry)
T2 sequence (P47869 whole entry): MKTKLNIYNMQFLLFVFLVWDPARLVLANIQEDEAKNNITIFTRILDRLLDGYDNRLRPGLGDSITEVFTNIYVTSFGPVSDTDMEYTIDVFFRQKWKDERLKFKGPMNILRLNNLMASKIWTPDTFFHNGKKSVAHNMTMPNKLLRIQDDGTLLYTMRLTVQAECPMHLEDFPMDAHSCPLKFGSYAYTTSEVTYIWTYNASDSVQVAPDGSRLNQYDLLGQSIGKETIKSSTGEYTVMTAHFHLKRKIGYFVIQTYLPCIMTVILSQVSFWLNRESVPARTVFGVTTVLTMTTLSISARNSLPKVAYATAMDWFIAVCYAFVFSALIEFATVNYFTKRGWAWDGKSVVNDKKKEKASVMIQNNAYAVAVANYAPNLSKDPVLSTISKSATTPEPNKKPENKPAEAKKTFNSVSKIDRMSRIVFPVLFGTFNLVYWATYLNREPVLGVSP
The assay can be described thus: Binding affinity to human recombinant gamma-aminobutyric-acid (GABA) A receptor alpha-2-beta-3-gamma-2. Type of assay: protein-complex assay.

Assay [3] deals with T3, GABA-A receptor; alpha-5/beta-3/gamma-2 (Homo sapiens, UniProt P18507+P28472+P31644).
T3 sequence (P18507 whole entry): T1 sequence (P18507 whole entry)
T3 sequence (P28472 whole entry): T1 sequence (P28472 whole entry)
T3 sequence (P31644 whole entry): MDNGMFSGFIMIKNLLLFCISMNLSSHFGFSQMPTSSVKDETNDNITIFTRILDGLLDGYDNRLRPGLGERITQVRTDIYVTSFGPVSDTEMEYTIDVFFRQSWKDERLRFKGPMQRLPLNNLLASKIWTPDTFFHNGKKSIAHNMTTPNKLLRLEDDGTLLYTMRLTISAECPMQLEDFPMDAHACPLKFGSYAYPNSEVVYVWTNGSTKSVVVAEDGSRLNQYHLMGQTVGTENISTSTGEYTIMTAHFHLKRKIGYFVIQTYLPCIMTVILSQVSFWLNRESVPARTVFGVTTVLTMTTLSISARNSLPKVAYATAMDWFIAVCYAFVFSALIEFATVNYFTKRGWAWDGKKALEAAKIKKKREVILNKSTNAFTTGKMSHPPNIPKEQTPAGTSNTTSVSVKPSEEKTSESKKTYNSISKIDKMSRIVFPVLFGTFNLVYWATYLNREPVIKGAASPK
The experiment in a line: Binding affinity for human recombinant gamma-aminobutyric-acid (GABA) A receptor alpha-5-beta-3-gamma-2. Type of assay: protein-complex assay.

Assay [4] addresses T4, GABA-A receptor; alpha-3/beta-3/gamma-2 (Homo sapiens, UniProt P18507+P28472+P34903).
T4 sequence (P18507 whole entry): T1 sequence (P18507 whole entry)
T4 sequence (P28472 whole entry): T1 sequence (P28472 whole entry)
T4 sequence (P34903 whole entry): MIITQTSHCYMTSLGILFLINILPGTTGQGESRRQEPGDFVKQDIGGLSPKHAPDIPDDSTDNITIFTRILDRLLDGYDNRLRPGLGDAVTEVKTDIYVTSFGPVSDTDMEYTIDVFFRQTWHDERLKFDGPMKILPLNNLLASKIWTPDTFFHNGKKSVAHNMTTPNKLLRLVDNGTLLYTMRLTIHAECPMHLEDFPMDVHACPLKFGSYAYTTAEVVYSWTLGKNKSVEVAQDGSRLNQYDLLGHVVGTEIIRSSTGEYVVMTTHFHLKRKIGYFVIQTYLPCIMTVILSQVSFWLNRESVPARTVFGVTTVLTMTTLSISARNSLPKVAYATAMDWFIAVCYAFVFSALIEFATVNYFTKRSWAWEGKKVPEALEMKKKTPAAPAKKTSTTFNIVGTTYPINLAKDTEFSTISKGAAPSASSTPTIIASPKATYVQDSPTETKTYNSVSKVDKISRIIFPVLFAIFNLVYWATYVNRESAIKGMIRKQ
The experiment in a line: Binding affinity for human recombinant gamma-aminobutyric-acid (GABA) A receptor alpha-3-beta-3-gamma-2. The assay is classed as protein-complex assay.

For assay [5], the target named is GABA-A receptor; alpha-6/beta-3/gamma-2 (Homo sapiens, UniProt P18507+P28472+Q16445). The assay can be described thus: Binding affinity for human recombinant gamma-aminobutyric-acid (GABA) A receptor alpha-6-beta-3-gamma-2. The assay is classed as protein-complex assay. The essentials: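 Ltk⁻ cells expressing human α6β3γ2 were harvested by scraping into PBS, centrifuged at 3000g and resuspended in 10 mM KH₂PO₄/100 mM KCl (pH 7.4). Incubation was 1 h at 4 °C with filter harvest and scintillation counting.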
GABA-A receptor; alpha-6/beta-3/gamma-2, sequence (Q16445 whole entry, one chain of several): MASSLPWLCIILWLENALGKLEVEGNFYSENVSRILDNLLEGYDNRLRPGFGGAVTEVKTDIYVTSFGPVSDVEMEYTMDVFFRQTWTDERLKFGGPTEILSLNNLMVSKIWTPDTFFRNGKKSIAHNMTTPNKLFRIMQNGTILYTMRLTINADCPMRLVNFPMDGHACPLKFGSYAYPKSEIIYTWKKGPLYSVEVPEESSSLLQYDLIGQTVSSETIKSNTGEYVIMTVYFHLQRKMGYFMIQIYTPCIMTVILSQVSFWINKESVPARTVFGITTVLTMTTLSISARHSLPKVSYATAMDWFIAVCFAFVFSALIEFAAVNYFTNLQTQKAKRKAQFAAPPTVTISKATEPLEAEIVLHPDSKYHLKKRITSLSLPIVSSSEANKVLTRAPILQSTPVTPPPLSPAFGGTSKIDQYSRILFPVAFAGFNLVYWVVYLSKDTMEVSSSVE

The nature of assay [6]: Selectivity ratio of alpha1 beta-3 gamma2 GABA A / BzR and alpha5 beta-3 gamma2 GABA A / BzR.
Assay [7] has as its target T1, GABA-A receptor; alpha-1/beta-3/gamma-2. The experiment in a line: Binding affinity towards human GABA-A receptor alpha-1-beta-3-gamma-2 subunits. The assay is classed as protein-complex assay.

The results in this text go back to ChEMBL document CHEMBL1132940, “Pharmacophore/receptor models for GABA(A)/BzR subtypes (alpha1beta3gamma2, alpha5beta3gamma2, and alpha6beta3gamma2) via a comprehensive ligand-mapping approach” (J Med Chem, 2000).

In general, Ki refers to a dissociation constant, usually derived from enzyme kinetics or from competition with a known ligand. On to `CN1C(=O)CN=C(c2ccccc2)c2cc(C#N)ccc21`, for which the Ki was 320 nM in assay [1]; 310 nM in assay [2]; 265 nM in assay [3]; 350 nM in assay [4]; more than 3000 nM in assay [5]. Also, the Ratio in assay [6] was found to be 1.2.
Regarding `CN1C(=O)CN=C(c2cccs2)c2cc(F)ccc21`, the Ki in assay [1] was 141 nM; in assay [2], 215 nM; in assay [3], 65.5 nM; in assay [4], 205 nM; in assay [5], more than 300 nM. For the same compound, the Ratio in assay [6] was 2.15.
Take `C#Cc1ccc2c(c1)C(c1ccccc1)=NCC(=O)N2C`: the Ki in assay [1] was 76.3 nM; in assay [2] it was 42.1 nM; in assay [3] it was 6.8 nM; in assay [4] it was 47.4 nM; in assay [5], more than 3000 nM. Besides, the Ratio in assay [6] was found to be 11.2.
In the case of `CN1C(=O)CN=C(c2cccs2)c2cc(Cl)ccc21`, the inhibitory constant (Ki) in assay [1] was 19.2 nM; in assay [2] it was 13.2 nM; in assay [3] it was 11.5 nM; in assay [4], 13.4 nM; in assay [5], more than 300 nM. The Ratio in assay [6] turned out to be 1.7.
As for `CC(C)(C)C(=O)Oc1ccc2c(c1)[nH]c1c3c4ccccc4nc-3c[nH]c12`, the Ki in assay [7] was 156 nM; in assay [3], more than 3000 nM; in assay [5] it was more than 10000 nM.
On to `CN1C(=O)CN=C(c2ccccc2)c2cc(C#C[Si](C)(C)C)ccc21`, for which the Ki in assay [1] is 94 nM; in assay [2] it was 73 nM; in assay [3], 63 nM; in assay [4], 203 nM; in assay [5], more than 3000 nM. The Ratio in assay [6] was 1.49.
Take `O=C1CN=C(c2ccccc2)c2ccccc2N1` [RO-052921]: the Ki in assay [1] is 286 nM; in assay [2], 233 nM; in assay [3], 140 nM; in assay [4], 350 nM; in assay [5], more than 3000 nM. The Ratio in assay [6] is 2.04.
As to `CCOC(=O)c1ncn2c1CN(C)C(=O)c1ccccc1-2` [RO-147437], the Ki in assay [1] is 1.2 nM; in assay [2], 2 nM; in assay [3], 0.4 nM; in assay [4], 1.1 nM; in assay [5], more than 300 nM. The Ratio in assay [6] stood at 3.
On to `O=C1CN=C(c2cccs2)c2cc(F)ccc2N1`, for which the Ki in assay [1] was 175 nM; in assay [2] it was 335 nM; in assay [3], 150 nM; in assay [4] it was 405 nM; in assay [5], more than 300 nM. The Ratio in assay [6] was found to be 1.17.
Regarding `CN1C(=O)CN=C(c2ccccc2)c2cc(Br)ccc21`, the inhibitory constant (Ki) in assay [1] is 9.4 nM; in assay [2] it was 9.3 nM; in assay [3], 7.7 nM; in assay [4], 31 nM; in assay [5] it was more than 3000 nM. Moreover, the Ratio in assay [6] is 1.22.
As for `CCc1c(C(=O)NN)[nH]cc2nc3cc(OC)c(OC)cc3c1-2`, the Ki is 896 nM in assay [1]; more than 1000 nM in assay [2]; 91.5 nM in assay [3]; 570 nM in assay [4]; more than 3000 nM in assay [5].
On to `Clc1ccc2c(c1)[nH]c1c2ncc2[nH]c3ccccc3c21`, for which the inhibition constant Ki in assay [1] was 3.9 nM; in assay [2] it was 12.2 nM; in assay [3], 210 nM; in assay [4], 24.4 nM; in assay [5], more than 10000 nM.
As for `CN1C(=O)CN=C(c2ccccc2)c2ccccc21`, the Ki in assay [1] was 81 nM; in assay [2] it was 138 nM; in assay [3], 96 nM; in assay [4], 318 nM; in assay [5], more than 3000 nM. Further, the Ratio in assay [6] came to 0.84.
